From ChEMBL document CHEMBL1240314, “Small-molecule inhibitor of p53 binding to mitochondria protects mice from gamma radiation” (2006)
Active and inactive are the calls of the source. The calls are words filed in the database; no cut-off is given here.

Legend:
WI-38 [1] = test: Antiapoptotic activity against Fas-induced apoptosis in human WI38 cells assessed as cell survival at 0.1 uM to 10 uM after 24 hrs by methylene blue assay in presence of 1 ug/ml cycloheximidine; type: functional, cell-based
[2] = biological target: Cellular tumor antigen p53 (Homo sapiens) (UniProt P04637); test: Inhibition of p53-dependent transactivation of p21 in gamma-stimulated human ConA cells; type: cell-based
How it was run: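 ConA cells given 10 µM test agent and 10 Gy gamma irradiation. Protein extracts taken 6 h post-irradiation and p21 detected by immunoblotting.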

[3] = biological target: Cellular tumor antigen p53 (Homo sapiens) (UniProt P04637); test: Binding affinity to p53 assessed as reduction in mitochondrial-bound p53 level at 10 uM
How it was run: (§1)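 Cell-free reconstitution: freshly isolated HeLa or Saos-2 mitochondria (40 mg as printed) incubated 1 h at 37 °C with purified baculoviral human wild-type p53 (60 ng) plus compound in MS buffer with CaCl2; mitochondria pelleted, washed three times, p53 cosedimentation by western blot, mt-Hsp75 loading control.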

[4] = biological target: Cellular tumor antigen p53 (Homo sapiens) (UniProt P04637); test: Inhibition of p53-dependent transcription of bax in human MCF7 cells; type: cell-based
How it was run: (§2)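 Northern analysis of MCF7 cells, p53 wild-type and shRNA p53-knockdown. Induction by UV 8.5 J m–2 or Dox […]. RNA isolated 18 h after treatment; 10 µg hybridised with 32P-labelled full-length cDNA probes for Bax, Noxa or Puma. 18S rRNA used as loading control.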

Mus musculus [5] = test: Protection against 8 Gy gamma radiation-induced death in mouse assessed as increase in survival at 40 mg/kg, ip; type: functional; conditions: route intraperitoneal
How it was run: (§3)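 Male C57Bl/6J mice, 8–10 weeks old, given a single 40 mg kg–1 intraperitoneal dose 30 min before total-body gamma irradiation (137Cs, 4 Gy min–1) at 8 or 9 Gy. Survival followed. Ten mice per subgroup; three independent repeats.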

Mus musculus [6] = test: Protection against 9 Gy gamma radiation-induced death in mouse assessed as increase in survival at 40 mg/kg, ip; type: functional; conditions: route intraperitoneal; how it was run: as §3
Thymocyte [7] = test: Antiapoptotic activity against dexamethasone-induced apoptosis in mouse thymocyte at 10 uM; type: functional, cell-based
How it was run: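 Primary thymocytes from 4-week-old p53-null C57Bl/6 mice, short-term culture; dexamethasone 0.5 mM, 24 h, with compound at 10 mM as printed; viability by trypan blue (0.1%) or annexin/PI FACScan; means ± s.d., n = 3.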

[8] = biological target: Cellular tumor antigen p53 (Mus musculus) (UniProt P02340); test: Inhibition of p53-mediated transactivation of p21 in gamma-stimulated mouse ConA cells at 10 uM after 6 hrs
Target sequence in this assay (P02340 whole entry, looked up): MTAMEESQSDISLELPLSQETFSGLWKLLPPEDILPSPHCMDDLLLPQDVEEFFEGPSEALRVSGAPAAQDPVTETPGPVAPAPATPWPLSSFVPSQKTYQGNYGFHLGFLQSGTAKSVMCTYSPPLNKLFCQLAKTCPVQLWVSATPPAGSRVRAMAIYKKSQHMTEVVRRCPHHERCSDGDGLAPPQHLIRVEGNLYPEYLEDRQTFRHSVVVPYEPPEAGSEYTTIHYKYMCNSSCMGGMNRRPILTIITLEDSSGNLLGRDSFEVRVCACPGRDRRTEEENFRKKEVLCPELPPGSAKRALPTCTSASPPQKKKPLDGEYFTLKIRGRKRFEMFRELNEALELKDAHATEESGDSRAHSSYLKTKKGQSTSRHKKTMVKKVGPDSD

MCF7 [9] = test: Induction of Noxa gene expression in human MCF7 cells; type: functional, cell-based
How it was run: (§4)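 Northern blot: 10 mg RNA (so in the source) isolated 18 h after UV (8.5 J m–2) or doxorubicin (125 mg ml–1 as printed) from MCF7 or U2OS cells and p53-knockdown (lentiviral shRNA) counterparts; hybridized with 32P-labeled full-length cDNA probes for Bax, Noxa, Puma; 18S rRNA loading control.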

WI-38 [10] = test: Antiapoptotic activity against TNF-alpha induced apoptosis in human WI38 cells assessed as cell survival at 0.1 uM to 10 uM after 24 hrs by methylene blue assay in presence of 0.5 ug/ml cycloheximidine; type: functional, cell-based
NCI-H1299 = test: Antiapoptotic activity against staurosporine-induced cell death in human H1299 cells assessed as cell survival at 10 uM after 24 hrs by methylene blue assay; type: functional, cell-based
[11] = biological target: Cellular tumor antigen p53 (Homo sapiens) (UniProt P04637); test: Inhibition of p53-mediated transactivation of promoter bax in human H1299 cells at 10 uM after 48 hrs by luciferase reporter assay; type: cell-based
Thymocyte [12] = test: Induction of Puma gene expression in gamma-induced mouse thymocytes; type: functional, cell-based
H1299 = test: Inhibition of TNFalpha induced NF-kappaB activation in human H1299 cells; type: cell-based
[13] = biological target: Cellular tumor antigen p53 (Homo sapiens) (UniProt P04637); test: Binding affinity to p53 assessed as reduction in mitochondrial-bound p53 level at 25 uM; how it was run: as §1
U2OS = test: Induction of Noxa gene expression in doxorubicin-induced human U2OS cells; type: functional, cell-based; how it was run: as §4
[14] = biological target: Cellular tumor antigen p53 (Homo sapiens) (UniProt P04637); test: Binding affinity to p53 transfected in human Saos-2 cells harboring pLV-53 assessed as cytosolic p53 concentration at 10 uM after 48 hrs; type: cell-based
MCF7 [15] = test: Induction of Puma gene expression in human MCF7 cells; type: functional, cell-based; how it was run: as §4
[16] = biological target: Cellular tumor antigen p53 (Homo sapiens) (UniProt P04637); test: Inhibition of p53-dependent transcription of noxa in UV-induced human MCF7 cells; type: cell-based; how it was run: as §2
[17] = biological target: Cellular tumor antigen p53 (Homo sapiens) (UniProt P04637); test: Inhibition of p53-mediated transactivation of promoter hDM2 in human H1299 cells at 10 uM after 48 hrs by lacZ reporter assay; type: cell-based
[18] = Antiapoptotic activity against gamma irradiation-induced apoptosis in mouse thymocyte assessed as cytosolic Cyt c concentration at 20 uM; type: functional, cell-based
How it was run: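 Thymocytes (20 × 10^6) from 5-week-old C57Bl/6J mice irradiated with 10 Gy gamma, with or without compound ([…] as printed); cytosolic fractions isolated 5 h after irradiation and probed for cytochrome c by western blot.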

[19] = biological target: Cellular tumor antigen p53 (Mus musculus) (UniProt P02340); test: Inhibition of p53-dependent transcription of puma in mouse thymocyte
Target sequence in this assay (P02340 whole entry): as the sequence (P02340 whole entry, looked up) above

[20] = biological target: Cellular tumor antigen p53 (Mus musculus) (UniProt P02340); test: Binding affinity to p53 in gamma irradiated mouse thymocyte assessed as cytosolic p53 concentration at 10 uM after 2 hrs
Target sequence in this assay (P02340 whole entry): as the sequence (P02340 whole entry, looked up) above

[21] = biological target: Cellular tumor antigen p53 (Mus musculus) (UniProt P02340); test: Inhibition of p53-mediated apoptosis in mouse fibroblast assessed as cell survival at 10 uM after 24 hrs by methylene blue assay
Target sequence in this assay (P02340 whole entry): as the sequence (P02340 whole entry, looked up) above

[22] = biological target: Cellular tumor antigen p53 (Homo sapiens) (UniProt P04637); test: Effect on UV-induced activation of p53 in human ConA cells assessed as beta-galactosidase activity by X-gal staining; type: cell-based
How it was run: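 ConA cells carrying a lacZ reporter under a p53-responsive promoter; UV 35 J m–2; β-galactosidase visualized by X-gal staining 24 h after treatment.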

[23] = biological target: Cellular tumor antigen p53 (Homo sapiens) (UniProt P04637); test: Inhibition of p53 in human ConA cells assessed as effect on cell cycle distribution at 10 uM after 24 hrs; type: cell-based
How it was run: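 ConA cells given 10 µM test agent, with or without 10 Gy gamma irradiation. Cell-cycle distribution measured 24 h later.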

HeLa = test: Antiapoptotic activity against staurosporine-induced cell death in human HeLa cells assessed as cell survival at 10 uM after 24 hrs by methylene blue assay; type: functional, cell-based
[24] = biological target: Cellular tumor antigen p53 (Homo sapiens) (UniProt P04637); test: Inhibition of p53-dependent transcription of noxa in human MCF7 cells; type: cell-based; how it was run: as §2
[25] = biological target: Cellular tumor antigen p53 (Homo sapiens) (UniProt P04637); test: Inhibition of p53-dependent transcription of puma in human U2OS cells; type: cell-based
How it was run: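 Northern analysis of U2OS cells, p53 wild-type and shRNA p53-knockdown. Induction by UV 8.5 J m–2 or Dox […]. RNA isolated 18 h after treatment; 10 µg hybridised with 32P-labelled full-length cDNA probes for Bax, Noxa or Puma. 18S rRNA used as loading control.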

[26] = biological target: Cellular tumor antigen p53 (Homo sapiens) (UniProt P04637); test: Inhibition of p53-mediated apoptosis in human Saos-2 cells harboring p53 expressing lentiviral vector assessed as cell survival at 10 uM after 48 hrs by methylene blue assay; type: cell-based
How it was run: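 Saos-2 cells infected with p53-expressing lentivirus; 10 µM test agent added 5 h after infection. Survival assessed 48 h after infection by methylene blue (0.5%) staining of attached cells and optical density read-out. Means ± s.d., n = 3.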

Cellular tumor antigen p53 (Homo sapiens), sequence (P04637 whole entry, looked up): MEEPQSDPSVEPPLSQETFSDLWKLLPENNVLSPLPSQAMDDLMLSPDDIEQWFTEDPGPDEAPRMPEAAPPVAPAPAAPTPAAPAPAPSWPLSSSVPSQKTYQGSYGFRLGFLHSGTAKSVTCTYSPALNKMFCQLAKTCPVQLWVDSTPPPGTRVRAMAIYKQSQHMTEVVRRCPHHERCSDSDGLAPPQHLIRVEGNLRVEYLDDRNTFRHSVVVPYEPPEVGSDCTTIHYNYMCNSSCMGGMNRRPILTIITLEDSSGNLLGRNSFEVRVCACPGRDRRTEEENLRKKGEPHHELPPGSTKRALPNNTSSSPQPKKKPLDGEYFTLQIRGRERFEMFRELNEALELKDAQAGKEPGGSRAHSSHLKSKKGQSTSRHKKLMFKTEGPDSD

NS(=O)(=O)C#Cc1ccccc1
Activity (WI-38 [1]): inactive
inhibition [2]: inactive
Activity [3]: Active
inhibition [4]: inactive
Activity (Mus musculus [5]): 70%
Activity (Mus musculus [6]): 50%
Activity (Thymocyte [7]): inactive
inhibition [8]: inactive
Activity (MCF7 [9]): inactive
Activity (WI-38 [10]): inactive
Activity (NCI-H1299): inactive
inhibition [11]: inactive
Activity (Thymocyte [12]): inactive
inhibition (H1299): inactive
Activity [13]: Active
Activity (U2OS): inactive
Activity [14]: inactive
Activity (MCF7 [15]): inactive
inhibition [16]: inactive
inhibition [17]: inactive
Activity [18]: Active
inhibition [19]: inactive
Activity [20]: inactive
inhibition [21]: Active
Activity [22]: inactive
inhibition [23]: inactive
Activity (HeLa): inactive
inhibition [24]: inactive
inhibition [25]: inactive
inhibition [26]: Active
